The source made the active and inactive calls. No cut-off for these calls is given here.
How the values were obtained:
[1] = biological target: T1, 4,4'-diapophytoene desaturase (4,4'-diaponeurosporene-forming) (Staphylococcus aureus (strain MW2)) (UniProt Q8NUQ6); conditions: Staphylococcus aureus subsp. aureus MW2; USA400; 1 uM
T1 sequence (whole entry): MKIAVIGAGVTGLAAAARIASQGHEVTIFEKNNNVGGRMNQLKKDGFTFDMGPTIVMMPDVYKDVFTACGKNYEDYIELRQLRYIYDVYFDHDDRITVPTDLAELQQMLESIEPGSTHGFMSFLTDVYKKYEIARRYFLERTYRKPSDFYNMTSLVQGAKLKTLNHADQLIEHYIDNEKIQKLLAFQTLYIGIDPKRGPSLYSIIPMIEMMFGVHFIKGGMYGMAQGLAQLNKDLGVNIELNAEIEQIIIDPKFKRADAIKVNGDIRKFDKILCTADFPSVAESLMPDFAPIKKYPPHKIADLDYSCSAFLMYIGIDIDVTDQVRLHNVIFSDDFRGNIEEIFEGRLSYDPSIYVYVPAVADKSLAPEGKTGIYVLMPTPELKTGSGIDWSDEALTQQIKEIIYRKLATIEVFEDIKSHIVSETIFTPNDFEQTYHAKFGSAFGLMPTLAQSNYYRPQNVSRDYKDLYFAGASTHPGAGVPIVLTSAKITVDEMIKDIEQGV

[2] = Inhibition of CrtN in methicillin-resistant Staphylococcus aureus NRS100 assessed as reduction in staphyloxanthin levels after 48 hrs by spectrophotometric method-based pigment inhibition assay
[3] = Half life in Sprague-Dawley rat at 5 mg/kg, iv administered as single dose by LC-MS/MS analysis; assay type: ADME, organism-based; conditions: in vivo
[4] = Clearance in Sprague-Dawley rat at 5 mg/kg, iv administered as single dose by LC-MS/MS analysis; assay type: ADME, organism-based; conditions: in vivo
[5] = Inhibition of CrtN in methicillin-resistant Staphylococcus aureus LRSA205 assessed as reduction in staphyloxanthin levels after 48 hrs by spectrophotometric method-based pigment inhibition assay
[6] = system: Staphylococcus aureus; test: In vivo anti-virulence activity against Staphylococcus aureus Newman infected in BALB/c mouse model assessed as reduction in bacterial load in heart at 0.2 mg bid for 3.5 days administered orally 6 hrs post infection by serial dilution method relative to control; assay type: functional, organism-based
Method in brief: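 Mice got 3.1 × 10^7 CFU S. aureus Newman by retro-orbital injection. Oral compound was given b.i.d. for 3.5 d, starting 6 h after infection. […] Log10 CFU was counted per kidney and per heart.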

[7] = system: Liver; test: (§1) Half life in human liver microsomes at 2 uM after 60 mins in presence of NADPH by LC-MS/MS method; assay type: ADME, microsome; conditions: microsomes, 1 h, 2 µM
[8] = Tmax in Sprague-Dawley rat at 10 mg/kg, ip administered as single dose by LC-MS/MS analysis; assay type: ADME, organism-based; conditions: in vivo
[9] = AUC (0 to infinity) in mouse at 2 mg/kg, iv administered as single dose by LC-MS/MS analysis; assay type: ADME, organism-based; set-up: dose 2 mg/kg, time infinity, route intravenous; conditions: in vivo
[10] = system: Staphylococcus aureus; test: In vivo anti-virulence activity against methicillin-resistant Staphylococcus aureus Mu50 infected in BALB/c mouse model assessed as reduction in bacterial load in heart at 0.05 mg bid for 3.5 days administered intraperitoneally 6 hrs post infection by serial dilution method; assay type: functional; set-up: scale not given: the % may be the effect or the level left
Method in brief: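 Mice were challenged with 1.3 × 10^9 CFU Mu50. Compound was given intraperitoneally, either 24 h before or 6 h after infection. Log10 CFU was counted in kidneys and hearts.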

[11] = system: Staphylococcus aureus; test: In vivo anti-virulence activity against methicillin-resistant Staphylococcus aureus LRSA56 infected in BALB/c mouse model assessed as reduction in bacterial load in heart at 0.1 mg bid for 3.5 days administered intraperitoneally 6 hrs post infection by serial dilution method relative to control; assay type: functional; set-up: scale not given: the % may be the effect or the level left
Method in brief: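 Mice were infected by retro-orbital injection with LRSA56 (5.0 × 10^7 CFU) or LRSA202 (7.0 × 10^7 CFU). Compound was given intraperitoneally 6 h after infection. […] Log10 CFU was counted in kidneys and hearts, with groups compared by two-tailed Mann-Whitney test.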

[12] = system: Staphylococcus aureus; test: In vivo anti-virulence activity against methicillin-resistant Staphylococcus aureus XN108 infected in BALB/c mouse model assessed as reduction in bacterial load in heart at 0.1 mg bid for 3.5 days administered intraperitoneally 6 hrs post infection by serial dilution method relative to vancomycin; assay type: functional, organism-based
Method in brief: (§2)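 Mice infected retro-orbitally with S. aureus NF65Y (3.5 × 10^8 CFU) or XN108 (2.1 × 10^8 CFU). Test compound given i.p. b.i.d. starting 6 h post-infection. […] Log10 CFU per kidney and heart counted. Two-tailed Mann−Whitney test.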

[13] = system: Rattus norvegicus; test: Toxicity in Sprague-Dawley rat at 60 to 1000 mg/kg, po administered as single dose assessed as abnormal behavior measured during 2 weeks post administration; assay type: organism-based; conditions: in vivo, 336 h
Method in brief: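 Rats, 30 in total, randomised into three groups. Each received a single oral dose of 60, 250 or 1000 mg/kg on day 1. Poisoning symptoms, mortality, behaviour, water and food consumption and body weight monitored immediately and over 2 weeks.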

[14] = system: Staphylococcus aureus; test: In vivo anti-virulence activity against methicillin-resistant Staphylococcus aureus NF65Y infected in BALB/c mouse model assessed as reduction in bacterial load in kidney at 0.1 mg bid for 3.5 days administered intraperitoneally 6 hrs post infection by serial dilution method relative to linezolid; assay type: functional, organism-based
Method in brief: as §2

[15] = Cmax in mouse at 10 mg/kg, po administered as single dose by LC-MS/MS analysis; assay type: ADME, organism-based; set-up: dose 10 mg/kg, route oral; conditions: in vivo
[16] = biological target: Cytochrome P450 2C8 (Homo sapiens, UniProt P10632); test: Inhibition of CYP2C8 in human liver microsomes using paclitaxel as substrate upto 10 uM after 20 mins in presence of NADPH by LC-MS/MS analysis; assay type: ADME
[17] = system: Staphylococcus aureus; test: Antibacterial activity against Staphylococcus aureus Newman after 24 hrs by broth dilution method; assay type: functional; conditions: Staphylococcus aureus, Newman, 24 h; read-out: MIC
[18] = Inhibition of CrtN in methicillin-resistant Staphylococcus aureus LRSA56 assessed as reduction in staphyloxanthin levels after 48 hrs by spectrophotometric method-based pigment inhibition assay
[19] = as §1; assay type: ADME, microsome; conditions: liver microsomes

Cytochrome P450 2C8, sequence (P10632 whole entry): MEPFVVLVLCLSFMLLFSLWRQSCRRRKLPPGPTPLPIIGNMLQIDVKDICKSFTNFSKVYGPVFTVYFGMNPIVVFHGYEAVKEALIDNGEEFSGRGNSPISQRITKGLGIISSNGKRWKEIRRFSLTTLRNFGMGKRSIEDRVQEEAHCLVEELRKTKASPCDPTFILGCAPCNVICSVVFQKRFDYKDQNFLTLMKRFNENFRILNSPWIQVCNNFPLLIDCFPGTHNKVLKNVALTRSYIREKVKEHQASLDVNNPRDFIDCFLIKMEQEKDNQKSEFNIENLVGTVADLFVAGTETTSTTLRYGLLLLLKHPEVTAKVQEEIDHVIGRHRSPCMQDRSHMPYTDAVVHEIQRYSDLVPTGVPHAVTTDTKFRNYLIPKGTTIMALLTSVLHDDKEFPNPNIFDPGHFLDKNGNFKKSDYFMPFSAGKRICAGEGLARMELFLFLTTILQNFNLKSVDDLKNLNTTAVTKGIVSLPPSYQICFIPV

| Structure (SMILES) | Survival [1] [%] | IC50 [2] [nM] | half-life [3] [h] | clearance [4] [mL/min/kg] | IC50 [5] [nM] | Activity [6] | t1/2 [7] [h] | Tmax [8] [h] | AUC(0-inf) [9] [ng·h/mL] | Activity [10] [%] | Activity [11] [%] | Activity [12] | Activity [13] | Activity [14] | Cmax [15] [ng/mL] | IC50 [16] [nM] | MIC [17] [µg/mL] | IC50 [18] [nM] | half-life at 2 µM [19] [h] |
| --- | --- | --- | --- | --- | --- | --- | --- | --- | --- | --- | --- | --- | --- | --- | --- | --- | --- | --- | --- |
| CN(C/C=C/c1ccc(-c2ccccc2)cc1)Cc1coc2ccccc12.Cl | 2.3 | 1.2 | 2.46 | 29.2 | 10.5 | inactive | 0.845 | 3 | 1090 | >99.8 | >81.4 | Active | Non-Toxic | Active | 801 | > 10000 | > 500 | 1.8 |  |
| CN(C/C=C/c1ccc(-c2ccccc2)cc1)Cc1cccc2cc[nH]c12.Cl |  |  |  |  |  |  |  |  |  |  |  |  |  |  |  |  |  |  | 1.56 |
